# Source: ChEMBL document CHEMBL1817572, “New, potent, selective, and short-acting peptidic V1a receptor agonists” (J Med Chem, 2011)
# Bridge positions count the residues as written; N and C are the ends. Square brackets hold non-standard residues; d marks the D form. Peptide text beside a SMILES is read from it. * marks the point of attachment. Ala(4-thiazolyl) = N[C@@H](Cc1cscn1)C(=O)O; Ala(2-furyl) = N[C@@H](Cc1ccco1)C(=O)O; Orn(iPr) = CC(C)NCCC[C@H](N)C(=O)O; Orn(Pr) = CCCNCCC[C@H](N)C(=O)O; 2Thi = N[C@@H](Cc1cccs1)C(=O)O; 3Thi = N[C@@H](Cc1ccsc1)C(=O)O; NHCH(CH2OH)2 = OCC(CO)N*; Orn = NCCC[C@H](N)C(=O)O; Dab = NCC[C@H](N)C(=O)O; Ac4c = NC1(C(=O)O)CCC1
# Experiments:
# [1] = molecular target: Vasopressin V1a/V2 (Homo sapiens) (UniProt P30518+P37288); assay: Selectivity ratio of EC50 for human vasopressin V2 receptor to EC50 for human vasopressin V1a receptor
# Vasopressin V1a/V2 (Homo sapiens), sequence (P30518 whole entry, looked up): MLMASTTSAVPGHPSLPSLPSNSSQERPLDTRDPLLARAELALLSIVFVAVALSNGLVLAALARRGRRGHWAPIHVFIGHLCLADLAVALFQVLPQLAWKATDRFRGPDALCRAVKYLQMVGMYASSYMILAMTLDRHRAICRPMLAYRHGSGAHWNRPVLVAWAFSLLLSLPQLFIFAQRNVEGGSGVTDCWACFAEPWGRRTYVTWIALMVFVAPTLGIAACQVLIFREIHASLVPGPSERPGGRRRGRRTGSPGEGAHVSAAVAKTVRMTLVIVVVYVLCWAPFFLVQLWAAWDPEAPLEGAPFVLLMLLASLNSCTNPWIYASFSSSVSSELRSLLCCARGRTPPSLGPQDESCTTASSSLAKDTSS
# Vasopressin V1a/V2 (Homo sapiens), sequence (P37288 whole entry, looked up): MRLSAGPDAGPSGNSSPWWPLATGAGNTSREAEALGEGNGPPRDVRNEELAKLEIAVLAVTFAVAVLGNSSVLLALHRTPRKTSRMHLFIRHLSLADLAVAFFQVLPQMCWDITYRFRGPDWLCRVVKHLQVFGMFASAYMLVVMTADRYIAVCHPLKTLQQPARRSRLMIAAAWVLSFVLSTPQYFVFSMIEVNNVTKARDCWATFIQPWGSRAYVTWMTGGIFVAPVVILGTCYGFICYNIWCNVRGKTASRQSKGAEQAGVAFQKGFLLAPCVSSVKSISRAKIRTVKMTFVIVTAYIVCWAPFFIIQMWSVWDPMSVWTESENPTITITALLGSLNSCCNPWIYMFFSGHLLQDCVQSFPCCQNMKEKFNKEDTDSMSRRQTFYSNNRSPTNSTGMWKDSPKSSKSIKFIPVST
# [2] = molecular target: T1, Vasopressin V1a receptor (Homo sapiens, UniProt P37288); assay: Agonist activity at recombinant human vasopressin V1a receptor expressed in HEK293 cells by luciferase reporter gene assay; format: functional, cell-based; details: read-out: EC50
# Target sequence in this assay (P37288 whole entry): as the sequence (P37288 whole entry, looked up) above
# [3] = molecular target: T2, Vasopressin V1b receptor (Homo sapiens, UniProt P47901); assay: Agonist activity at recombinant human vasopressin V1b receptor expressed in Flp-In-293 cells by luciferase reporter gene assay; format: functional, cell-based
# T2 sequence (P47901 whole entry): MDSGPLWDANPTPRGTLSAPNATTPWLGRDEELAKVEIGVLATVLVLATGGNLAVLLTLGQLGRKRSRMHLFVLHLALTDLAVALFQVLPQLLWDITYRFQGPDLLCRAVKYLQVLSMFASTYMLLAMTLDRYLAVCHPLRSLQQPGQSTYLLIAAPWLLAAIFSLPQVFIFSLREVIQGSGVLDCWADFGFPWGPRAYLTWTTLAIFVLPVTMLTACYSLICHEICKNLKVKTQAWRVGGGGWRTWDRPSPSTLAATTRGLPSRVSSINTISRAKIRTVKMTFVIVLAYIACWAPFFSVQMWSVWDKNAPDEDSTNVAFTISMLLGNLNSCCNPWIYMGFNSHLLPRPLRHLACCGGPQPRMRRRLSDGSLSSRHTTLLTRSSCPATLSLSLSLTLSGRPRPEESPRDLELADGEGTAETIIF
# Method in brief: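 Reporter gene assays in HEK293 cells transiently cotransfected with V1a (human or rat) or human V2 receptor vector plus NFAT-luciferase (V1a) or CRE-luciferase (V2) reporter; V1b in Flp-In-293 stably expressing receptor, OT in CHO-K1 stably expressing receptor, both transiently transfected with NFAT-luciferase. Two days post-transfection, peptides added for 5 h at 37 °C, lysis with luciferin, luminescence read.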
# [4] = molecular target: T3, Vasopressin V2 receptor (Homo sapiens, UniProt P30518); assay: Agonist activity at recombinant human vasopressin V2 receptor expressed in HEK293 cells by luciferase reporter gene assay; format: functional, cell-based
# T3 sequence (P30518 whole entry): as the sequence (P30518 whole entry, looked up) above
# [5] = molecular target: T4, Oxytocin receptor (Homo sapiens, UniProt P30559); assay: Agonist activity at human OT receptor expressed in CHO-K1 cells by luciferase reporter gene assay; format: functional, cell-based
# T4 sequence (P30559 whole entry): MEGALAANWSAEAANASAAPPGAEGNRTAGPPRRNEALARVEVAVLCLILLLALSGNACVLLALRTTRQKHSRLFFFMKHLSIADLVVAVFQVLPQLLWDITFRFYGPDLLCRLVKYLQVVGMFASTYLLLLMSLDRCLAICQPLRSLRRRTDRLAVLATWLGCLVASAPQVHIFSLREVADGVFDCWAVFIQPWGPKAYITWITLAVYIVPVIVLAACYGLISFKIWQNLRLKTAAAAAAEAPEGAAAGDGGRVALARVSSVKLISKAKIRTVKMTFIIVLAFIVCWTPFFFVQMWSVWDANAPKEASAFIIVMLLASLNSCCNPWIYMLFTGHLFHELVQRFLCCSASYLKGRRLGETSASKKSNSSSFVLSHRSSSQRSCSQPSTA
# [6] = species: Homo sapiens; assay: Selectivity ratio of EC50 for human vasopressin V1b receptor to EC50 for human vasopressin V1a receptor
# [7] = species: Homo sapiens; assay: Selectivity ratio of EC50 for human oxytocin receptor to EC50 for human vasopressin V1a receptor
# [8] = molecular target: T5, Vasopressin V1b receptor (Homo sapiens) (UniProt P47901); assay: Partial agonist activity at recombinant human vasopressin V1b receptor expressed in Flp-In-293 cells by luciferase reporter gene assay; format: functional, cell-based
# T5 sequence (whole entry): T2 sequence (P47901 whole entry)
# Method in brief: (§1)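 Same luciferase reporter systems (OT in stable CHO-K1, V1b in stable Flp-In-293, each with transient NFAT-luciferase; V1a in HEK293 with NFAT-luciferase, V2 in HEK293 with CRE-luciferase). Peptides added for 5 h at 37 °C two days post-transfection, luminescence read. Partial agonism means efficacy <70%.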
# [9] = molecular target: T6, Oxytocin receptor (Homo sapiens) (UniProt P30559); assay: Partial agonist activity at human OT receptor expressed in CHO-K1 cells by luciferase reporter gene assay; format: functional, cell-based; method in brief: as §1
# T6 sequence (whole entry): T4 sequence (P30559 whole entry)
# [10] = molecular target: T3, Vasopressin V2 receptor; assay: Partial agonist activity at recombinant human vasopressin V2 receptor expressed in HEK293 cells by luciferase reporter gene assay; format: functional, cell-based; method in brief: as §1
# [11] = molecular target: T1, Vasopressin V1a receptor; assay: Partial agonist activity at recombinant human vasopressin V1a receptor expressed in HEK293 cells by luciferase reporter gene assay; format: functional, cell-based; method in brief: as §1
# Target sequence in this assay (P37288 whole entry, looked up): as the sequence (P37288 whole entry, looked up) above
Compound,Ratio EC50 [1],EC50 [2],EC50 ([3]; read-out: EC50),EC50 ([4]; read-out: EC50),EC50 ([5]; read-out: EC50),Ratio EC50 [6],Ratio EC50 [7],Efficacy [8],Efficacy [9],"EC50 ([4]; hek293, read-out: EC50)",EC50 ([4]; read-out: pEC50 (converted)),Efficacy [10],"EC50 ([5]; cho-k1, read-out: EC50)",EC50 ([5]; read-out: pEC50 (converted)),Efficacy [11],"EC50 ([3]; flp-in-293, read-out: EC50)",EC50 ([3]; read-out: pEC50 (converted))
CC[C@H](C)[C@@H]1NC(=O)[C@H](Cc2ccsc2)NC(=O)[C@@H](N)CSSC[C@@H](C(=O)N2CCC[C@H]2C(=O)N[C@@H](CCN)C(=O)NCC(N)=O)NC(=O)[C@H](CC(N)=O)NC(=O)[C@H](CCC(N)=O)NC1=O (H-C[3Thi]IQNCP[Dab]G-NH2; disulfide 1-6),320,0.61 nM,50 nM,200 nM,30 nM,81,49,< 70%,< 70%,,,,,,,,
CC[C@H](C)[C@@H]1NC(=O)[C@H](Cc2ccco2)NC(=O)[C@@H](N)CSSC[C@@H](C(=O)N2CCC[C@H]2C(=O)N[C@@H](CCN)C(=O)NCC(N)=O)NC(=O)[C@H](CC(N)=O)NC(=O)[C@H](CC(N)=O)NC1=O (H-C[Ala(2-furyl)]INNCP[Dab]G-NH2; disulfide 1-6),> 710,14 nM,460 nM,,780 nM,32,55,,< 70%,> 10000 nM,> 10000 nM,,,,,,
CC[C@H](C)[C@@H]1NC(=O)[C@H](Cc2ccccc2)NC(=O)[C@@H](N)CSSC[C@@H](C(=O)N2CCC[C@H]2C(=O)N[C@@H](CCCNC(C)C)C(=O)NCC(N)=O)NC(=O)[C@H](CC(N)=O)NC(=O)[C@H](CC(N)=O)NC1=O (H-CFINNCP[Orn(iPr)]G-NH2; disulfide 1-6),2600,1.4 nM,250 nM,3700 nM,110 nM,170,78,,< 70%,,,< 70%,,,,,
CC[C@H](C)[C@@H]1NC(=O)[C@H](Cc2ccccc2)NC(=O)[C@@H](N)CSSC[C@@H](C(=O)N2CCC[C@H]2C(=O)N[C@@H](CCCN)C(=O)NCC(N)=O)NC(=O)[C@H](CC(N)=O)NC(=O)[C@H](CC(=O)NC(CO)CO)NC1=O (H-CFID(NHCH(CH2OH)2)NCP[Orn]G-NH2; disulfide 1-6),> 620,16 nM,62 nM,,,3.8,> 620,< 70%,,> 10000 nM,> 10000 nM,,> 10000 nM,> 10000 nM,< 70%,,
CCCNCCC[C@H](NC(=O)[C@@H]1CCCN1C(=O)[C@@H]1CSSC[C@H](N)C(=O)N[C@@H](Cc2ccccc2)C(=O)N[C@@H]([C@@H](C)CC)C(=O)N[C@@H](CC(N)=O)C(=O)N[C@@H](CC(N)=O)C(=O)N1)C(=O)NCC(N)=O (H-CFINNCP[Orn(Pr)]G-NH2; disulfide 1-6),> 6600,1.5 nM,31 nM,,,20,> 6600,< 70%,,> 10000 nM,> 10000 nM,,> 10000 nM,> 10000 nM,,,
CC[C@H](C)[C@@H]1NC(=O)C2(CCC2)NC(=O)[C@@H](N)CSSC[C@@H](C(=O)N2CCC[C@H]2C(=O)N[C@@H](CCN)C(=O)NCC(N)=O)NC(=O)[C@H](CC(N)=O)NC(=O)[C@H](CCC(N)=O)NC1=O (H-C[Ac4c]IQNCP[Dab]G-NH2; disulfide 1-6),400,0.94 nM,64 nM,380 nM,180 nM,68,190,,< 70%,,,,,> 10000 nM,,,
CC[C@H](C)[C@@H]1NC(=O)[C@H](Cc2cscn2)NC(=O)[C@@H](N)CSSC[C@@H](C(=O)N2CCC[C@H]2C(=O)N[C@@H](CCN)C(=O)NCC(N)=O)NC(=O)[C@H](CC(N)=O)NC(=O)[C@H](CCC(N)=O)NC1=O (H-C[Ala(4-thiazolyl)]IQNCP[Dab]G-NH2; disulfide 1-6),130,19 nM,430 nM,2500 nM,1200 nM,22,63,,< 70%,,,< 70%,,,,,
CC[C@H](C)[C@@H]1NC(=O)[C@H](Cc2cnc[nH]2)NC(=O)[C@@H](N)CSSC[C@@H](C(=O)N2CCC[C@H]2C(=O)N[C@@H](CCN)C(=O)NCC(N)=O)NC(=O)[C@H](CC(N)=O)NC(=O)[C@H](CCC(N)=O)NC1=O (H-CHIQNCP[Dab]G-NH2; disulfide 1-6),> 19,510 nM,,,,> 19,> 19,,,> 10000 nM,> 10000 nM,,> 10000 nM,> 10000 nM,< 70%,> 10000 nM,> 10000 nM
CC[C@H](C)[C@@H]1NC(=O)[C@H](Cc2cccs2)NC(=O)[C@@H](N)CSSC[C@@H](C(=O)N2CCC[C@H]2C(=O)N[C@@H](CCN)C(=O)NCC(N)=O)NC(=O)[C@H](CC(N)=O)NC(=O)[C@H](CCC(N)=O)NC1=O (H-C[2Thi]IQNCP[Dab]G-NH2; disulfide 1-6),220,0.54 nM,150 nM,120 nM,29 nM,270,53,,< 70%,,,,,,,,
CC[C@H](C)[C@@H]1NC(=O)[C@H](Cc2ccccc2)NC(=O)[C@@H](N)CSSC[C@@H](C(=O)N2CCC[C@H]2C(=O)N[C@@H](CCN)C(=O)NCC(N)=O)NC(=O)[C@H](CC(N)=O)NC(=O)[C@H](CCC(N)=O)NC1=O (H-CFIQNCP[Dab]G-NH2; disulfide 1-6),140,,26 nM,73 nM,9.1 nM,52,18,,< 70%,,,,,,,,
CCNC(=O)CC[C@@H]1NC(=O)[C@H]([C@@H](C)CC)NC(=O)[C@H](Cc2ccccc2)NC(=O)[C@@H](N)CSSC[C@@H](C(=O)N2CCC[C@H]2C(=O)N[C@@H](CCCN)C(=O)NCC(N)=O)NC(=O)[C@H](CC(N)=O)NC1=O (H-CFIE(NHEt)NCP[Orn]G-NH2; disulfide 1-6),66,39 nM,97 nM,2600 nM,,2.4,> 250,,,,,< 70%,> 10000 nM,> 10000 nM,,,
